Among all 5,600 compounds or so, about 1,200 (21%) were called active. Roughly 3% stayed inconclusive and do not appear here. The list is a sample of the results. Unmarked numbers belong to inactive results.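 The calls were made as follows: active = mean inhibition above about 95%, with at least 55% of replicates also reaching it (limit read from the data); inconclusive = meets just one of the two conditions; inactive = meets neither condition.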

As usually defined, the inhibition is the change of the read-out against control, counted positive when it falls.

A short description of the test: inhibitors of intracellular T. cruzi replication, confirmation, NIH3T3 host cells, beta-gal parasites, cherry-pick, set 2 (AID 651740).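 Also: plate controls were neutral control median for no effect and positive control median for full effect.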 The conditions noted are these: T. cruzi beta-gal in NIH3T3, GalScreen luminescence, 90 h; at 2.09 µM; stronger effect = higher value. The method in brief:
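Test system: mouse NIH/3T3 fibroblasts infected with beta-galactosidase T. cruzi Tulahuen C4; Probe or stimulus: 5000 trypomastigotes per well; Measured by: GalScreen luminescence (substrate 1:25 in Buffer B) after cell lysis; Incubation: 3 h host cell attachment, then ≥90 h compound-parasite co-culture, 60 min GalScreen; Dosing: single point, 100 nL compound in DMSO pinned per well.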
Regarding `O=C(Cc1ccccn1)N1CCCCN2[C@@H](CO)[C@@H](c3ccc(C#Cc4ccccc4)cc3)[C@@H]2C1`, the inhibition is 56.8%. `COc1ccc(C#Cc2ccc([C@H]3[C@H](CO)N4CCCCN(C(=O)Cc5ccccc5)C[C@@H]34)cc2)cc1`: the inhibition was 111% (active). The value for `C/C=C/c1ccc([C@H]2[C@H](CO)N3CCCCN(C(=O)Cc4ccncc4)C[C@@H]23)cc1` was 82.3%. The value for `O=C(Cc1cccnc1)N1CCCCN2[C@@H](CO)[C@H](c3ccc(C#CC4CCCC4)cc3)[C@@H]2C1` was 46.3%. Next, `COc1ccc(-c2ccc([C@H]3[C@H](CO)N4CCCCN(C(=O)Cc5ccncc5)C[C@@H]34)cc2)cc1`: 66.4%.

These data come from PubChem BioAssay AID651740 (Broad Institute, 2012).
